Assay results reported in ChEMBL document CHEMBL3286164, “Anti-proliferative effect of chalcone derivatives through inactivation of NF-κB in human cancer cells” (Bioorg Med Chem, 2014).
pIC50: −log10 of the molar value.

Columns and labels:
MDA-MB-231 = experiment: Antiproliferative activity against human MDA-MB-231 cells by SRB method; format: functional
Summary of the method: (§1)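 GI50 against human cancer cell lines is the mean of three independent experiments.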

[1] = Antiproliferative activity against human HCT15 cells by SRB method; format: functional; conditions: HCT-15; summary of the method: as §1
ACHN = experiment: Antiproliferative activity against human ACHN cells by SRB method; format: functional; summary of the method: as §1
[2] = Antiproliferative activity against human NUGC3 cells by SRB method; format: functional; conditions: NUGC-3; summary of the method: as §1
PC-3 = experiment: Antiproliferative activity against human PC3 cells by SRB method; format: functional; summary of the method: as §1
[3] = Inhibition of NF-kappaB in mouse RAW264.7 cells incubated for 2 hrs prior to LPS challenge measured after 16 hrs by SEAP assay; format: cell-based
Summary of the method: (§2)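 Reporter cells: RAW 264.7 carrying stably integrated pNF-κB-SEAP-NPT, or THP-1 transfected with pNF-κB-SEAP. Cells were pretreated with compound for 2 h, then stimulated with LPS (1 µg/ml) for 16 h. Culture-medium aliquots were heated at 65 °C for 5 min and incubated with 4-methylumbelliferyl phosphate (500 µM) in the dark for 1 h. Fluorescence was read at ex 360/em 449 nm as RFU. IC50 is the mean of three experiments.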

NCI-H23 = experiment: Antiproliferative activity against human NCI-H23 cells by SRB method; format: functional; summary of the method: as §1
[4] = target: Nuclear factor NF-kappa-B complex (Homo sapiens, UniProt P19838+Q00653+Q04206); experiment: Inhibition of NF-kappaB in human THP1 cells incubated for 2 hrs prior to LPS challenge measured after 16 hrs by SEAP assay; format: cell-based, THP-1; summary of the method: as §2
Nuclear factor NF-kappa-B complex, sequence (P19838 1-433 limits assumed): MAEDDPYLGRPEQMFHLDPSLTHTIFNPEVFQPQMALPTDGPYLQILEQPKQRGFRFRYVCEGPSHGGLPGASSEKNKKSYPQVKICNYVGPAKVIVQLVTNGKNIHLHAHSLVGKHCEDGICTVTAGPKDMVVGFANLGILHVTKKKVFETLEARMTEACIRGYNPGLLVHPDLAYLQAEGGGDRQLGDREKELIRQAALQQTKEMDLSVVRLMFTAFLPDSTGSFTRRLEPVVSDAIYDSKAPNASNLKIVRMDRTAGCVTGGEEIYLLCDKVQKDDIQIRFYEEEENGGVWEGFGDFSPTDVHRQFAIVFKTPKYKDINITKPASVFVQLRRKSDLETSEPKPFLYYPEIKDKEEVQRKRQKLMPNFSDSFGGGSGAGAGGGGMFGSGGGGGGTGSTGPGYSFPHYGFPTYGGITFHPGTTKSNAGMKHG
Nuclear factor NF-kappa-B complex, sequence (Q00653 1-454 limits assumed): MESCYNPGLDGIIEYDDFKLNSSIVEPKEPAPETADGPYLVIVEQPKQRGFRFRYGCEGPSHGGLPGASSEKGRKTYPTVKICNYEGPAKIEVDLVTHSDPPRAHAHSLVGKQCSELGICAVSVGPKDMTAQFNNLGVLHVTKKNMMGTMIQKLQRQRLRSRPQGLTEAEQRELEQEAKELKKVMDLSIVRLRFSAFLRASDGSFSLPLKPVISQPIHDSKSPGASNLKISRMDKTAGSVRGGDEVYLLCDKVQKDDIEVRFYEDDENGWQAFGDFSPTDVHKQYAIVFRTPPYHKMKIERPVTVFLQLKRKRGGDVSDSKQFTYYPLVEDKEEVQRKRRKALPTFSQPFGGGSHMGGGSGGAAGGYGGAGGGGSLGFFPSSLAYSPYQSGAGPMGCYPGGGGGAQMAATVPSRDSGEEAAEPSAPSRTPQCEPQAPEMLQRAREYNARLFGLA
Nuclear factor NF-kappa-B complex, sequence (Q04206 whole entry): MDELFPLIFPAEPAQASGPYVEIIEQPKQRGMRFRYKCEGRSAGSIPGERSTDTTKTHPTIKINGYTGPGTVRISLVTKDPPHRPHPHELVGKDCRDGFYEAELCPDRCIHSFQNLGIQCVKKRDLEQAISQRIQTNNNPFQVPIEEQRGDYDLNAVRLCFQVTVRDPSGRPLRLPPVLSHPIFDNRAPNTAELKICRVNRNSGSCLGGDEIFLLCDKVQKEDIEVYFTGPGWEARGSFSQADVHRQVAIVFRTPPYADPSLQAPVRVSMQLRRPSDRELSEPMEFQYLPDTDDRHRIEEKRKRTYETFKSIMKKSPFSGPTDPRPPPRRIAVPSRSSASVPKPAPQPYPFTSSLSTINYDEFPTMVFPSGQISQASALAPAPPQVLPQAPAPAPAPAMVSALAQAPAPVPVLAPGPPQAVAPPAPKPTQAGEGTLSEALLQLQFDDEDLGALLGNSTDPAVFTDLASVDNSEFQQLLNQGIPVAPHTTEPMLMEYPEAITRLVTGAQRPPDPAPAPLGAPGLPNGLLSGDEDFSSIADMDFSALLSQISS

SMILES | GI50 (MDA-MB-231) [µM] | GI50 [1] [µM] | GI50 (ACHN) [µM] | GI50 [2] [µM] | GI50 (PC-3) [µM] | pIC50 [3] | GI50 (NCI-H23) [µM] | pIC50 [4]
CC(C)CCOc1cccc(O)c1C(=O)/C=C/c1ccc(O)cc1 | 10.3 | 10.6 | 11.3 | 12.4 | 11.5 | 5.00 | 12.1 | –
CCCCCCOc1cccc(O)c1C(=O)/C=C/c1ccc(O)cc1 | > 30 | > 30 | > 30 | > 30 | > 30 | – | > 30 | –
O=C(/C=C/c1ccc(O)cc1)c1c(O)cccc1OCC1CCCCC1 | > 30 | > 30 | > 30 | > 30 | > 30 | – | > 30 | –
O=C(/C=C/c1ccc(O)cc1)c1c(O)cccc1OCc1ccccc1 | > 30 | > 30 | > 30 | > 30 | > 30 | – | > 30 | –
O=C(/C=C/c1ccc(O)cc1)c1c(O)cccc1OCC1CCCC1 | 3.41 | 3.41 | 3.51 | 2.14 | 3.04 | – | 3.16 | 4.89
CC(C)CCCOc1cccc(O)c1C(=O)/C=C/c1ccc(O)cc1 | 3.48 | 11.6 | 3.63 | 3.52 | 3.6 | – | 11.3 | 4.96
CCCCOc1cccc(O)c1C(=O)/C=C/c1ccc(O)cc1 | > 30 | > 30 | > 30 | > 30 | > 30 | – | > 30 | < 4.52
CC(C)(C)CCOc1cccc(O)c1C(=O)/C=C/c1ccc(O)cc1 | 2.38 | 3.43 | 3.14 | 3.3 | 3.22 | – | 3.13 | 5.52
CC(C)COc1cccc(O)c1C(=O)/C=C/c1ccc(O)cc1 | 3.52 | 2.6 | 3.29 | 2.98 | 2.97 | – | 3.22 | 5.10
CCC(CC)COc1cccc(O)c1C(=O)/C=C/c1ccc(O)cc1 | 3.13 | 3.42 | 3.37 | 1.96 | 3.39 | – | 3.21 | 4.92
CC(C)=CCOc1cccc(O)c1C(=O)/C=C/c1ccc(O)cc1 | > 30 | > 30 | > 30 | > 30 | > 30 | – | > 30 | < 4.52
O=C(/C=C/c1ccc(O)cc1)c1c(O)cccc1OCCC1CCCC1 | 3.34 | 3.31 | 3.4 | 3.2 | 3.48 | – | 3.37 | 4.74
O=C(/C=C/c1ccc(O)cc1)c1c(O)cccc1OCCC1CCCCC1 | > 30 | > 30 | > 30 | > 30 | > 30 | – | > 30 | < 4.52
O=C(/C=C/c1ccc(O)cc1)c1c(O)cccc1OCC12CC3CC(CC(C3)C1)C2 | > 30 | > 30 | > 30 | > 30 | > 30 | – | > 30 | < 4.52
CC(C)(C)CCOc1cccc(O)c1C(=O)/C=C/c1ccc(C(=O)O)cc1 | 11.2 | 2.17 | 8.45 | 5.44 | 6.5 | – | 4.77 | 5.55
CC(C)(C)CCOc1cccc(O)c1C(=O)/C=C/c1ccc(S(N)(=O)=O)cc1 | 2.11 | 2.93 | 3.3 | 1.17 | 3.25 | – | 2.95 | 5.92
COc1cccc(OCCC(C)(C)C)c1C(=O)/C=C/c1ccc(O)cc1 | > 30 | > 30 | > 30 | > 30 | > 30 | – | > 30 | < 4.52
CC(C)(C)CCOc1cccc(O)c1C(=O)CCc1ccc(O)cc1 | > 30 | > 30 | > 30 | > 30 | > 30 | – | > 30 | < 4.52
COc1cccc2c1C(=O)c1c(O)c3c(c(O)c1C2=O)C[C@@](O)(C(=O)CO)C[C@@H]3O[C@H]1C[C@H](N)[C@H](O)[C@H](C)O1 [DOXORUBICIN] | – | – | – | 1 | – | – | – | –
